Test results from ChEMBL document CHEMBL1177806, “Synthesis and biological activity of halophenols as potent antioxidant and cytoprotective agents” (Bioorg Med Chem Lett, 2010).
Active and inactive are the calls of the source. No cut-off for these calls is given here.

Experiments:
[1] = Antioxidant activity assessed as DPPH scavenging activity after 4 hrs […]; assay type: functional
HUVEC [2] = test: Cytoprotective activity against H2O2-induced cell injury in HUVEC cells; assay type: functional, cell-based; settings: Homo sapiens
Summary of the method: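 Cytoprotection was measured in human umbilical vein endothelial cells (HUVEC) injured with hydrogen peroxide and reported as EC50.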

[3] = Antioxidant activity assessed as DPPH scavenging activity at 100 ug/mL; assay type: functional
HUVEC [4] = test: Cytoprotective activity against H2O2-induced cell injury in HUVEC cells at 5 ug/mL after 4 hrs […]; assay type: functional, cell-based; settings: Homo sapiens

O=C(c1cccc(Cl)c1)c1ccc(O)c(O)c1
IC50 [1]: 110 µM
EC50 (HUVEC [2]): 5 µM

COc1ccc(Cc2cc(OC)c(OC)cc2Br)cc1Br
Activity [3]: inactive
Activity (HUVEC [4]): inactive

Oc1cc(Cc2ccccc2)c(Br)c(Br)c1O
IC50 [1]: 88 µM
EC50 (HUVEC [2]): 3.9 µM

COc1ccc(C(=O)c2cc(OC)c(OC)cc2Br)cc1Br
Activity [3]: inactive
Activity (HUVEC [4]): inactive

O=C(c1ccc(O)c(O)c1)c1c(Cl)c(O)c(O)c(O)c1Cl
IC50 [1]: 87.3 µM
Activity (HUVEC [4]): inactive

Oc1ccc(Cc2c(Br)c(O)c(O)c(O)c2Br)cc1O
IC50 [1]: 84.2 µM
Activity (HUVEC [4]): inactive

Cc1cc(C(C)(C)C)c(O)c(C(C)(C)C)c1 [BUTYLATED HYDROXYTOLUENE]
IC50 [1]: 169 µM

COc1ccc(Cc2ccc(Cl)cc2)cc1OC
Activity [3]: inactive
Activity (HUVEC [4]): inactive

O=C(c1ccccc1)c1cc(O)c(O)c(Br)c1Br
IC50 [1]: 87.7 µM
EC50 (HUVEC [2]): 0.8 µM

COc1cc(Br)c(Cc2ccccc2)cc1OC
Activity [3]: inactive
Activity (HUVEC [4]): inactive

COc1cc(C(=O)c2ccccc2)c(Br)c(Br)c1OC
Activity [3]: inactive
Activity (HUVEC [4]): inactive

O=C(c1ccc(O)c(Br)c1)c1cc(O)c(O)cc1Br
IC50 [1]: 61.6 µM
EC50 (HUVEC [2]): 2 µM

Oc1cc(Br)c(Cc2ccccc2)cc1O
IC50 [1]: 164 µM
EC50 (HUVEC [2]): 12.2 µM

COc1ccc(C(=O)c2ccc(Cl)cc2)cc1OC
Activity [3]: inactive
Activity (HUVEC [4]): inactive

O=C(c1ccc(O)c(O)c1)c1c(Br)c(O)c(O)c(O)c1Br
IC50 [1]: 96.2 µM
Activity (HUVEC [4]): inactive

O=C(c1cc(Br)ccc1O)c1cc(O)c(O)cc1Br
IC50 [1]: 79.6 µM
EC50 (HUVEC [2]): 0.4 µM

O=C(c1ccccc1)c1cc(O)c(O)cc1Br
IC50 [1]: 84 µM
EC50 (HUVEC [2]): 11.5 µM

COc1cc(Br)c(C(=O)c2cc(Br)ccc2OC)cc1OC
Activity [3]: inactive
Activity (HUVEC [4]): inactive

COc1ccc(C(=O)c2c(Br)c(OC)c(OC)c(OC)c2Br)cc1OC
Activity [3]: inactive
Activity (HUVEC [4]): inactive

COc1ccc(C(=O)c2ccccc2)cc1OC
Activity [3]: inactive
Activity (HUVEC [4]): inactive

Oc1cc(Br)c(Cc2ccc(O)c(Br)c2)cc1O
IC50 [1]: 87.4 µM
EC50 (HUVEC [2]): 13 µM

COc1ccc(C(=O)c2c(Cl)c(OC)c(OC)c(OC)c2Cl)cc1OC
Activity [3]: inactive
Activity (HUVEC [4]): inactive

Oc1ccc(Cc2cccc(Cl)c2)cc1O
IC50 [1]: 223 µM
Activity (HUVEC [4]): inactive

COc1ccc(Br)cc1Cc1cc(OC)c(OC)cc1Br
Activity [3]: inactive
Activity (HUVEC [4]): inactive

O=C(c1ccc(O)c(O)c1)c1ccccc1Cl
IC50 [1]: 113 µM
Activity (HUVEC [4]): inactive

O=C(c1ccc(Cl)cc1)c1ccc(O)c(O)c1
IC50 [1]: 103 µM
EC50 (HUVEC [2]): 8.9 µM

COc1ccc(Cc2c(Br)c(OC)c(OC)c(OC)c2Br)cc1OC
Activity [3]: inactive
Activity (HUVEC [4]): inactive

Oc1ccc(Cc2ccc(Cl)cc2)cc1O
IC50 [1]: 202 µM
EC50 (HUVEC [2]): 8.8 µM

COc1cc(Br)c(C(=O)c2ccccc2)cc1OC
Activity [3]: inactive
Activity (HUVEC [4]): inactive

Oc1ccc(Cc2c(Cl)c(O)c(O)c(O)c2Cl)cc1O
IC50 [1]: 102 µM
Activity (HUVEC [4]): inactive

COc1cc(Cc2ccccc2)c(Br)c(Br)c1OC
Activity [3]: inactive
Activity (HUVEC [4]): inactive

Oc1ccc(Cc2ccccc2Cl)cc1O
IC50 [1]: 131 µM
Activity (HUVEC [4]): inactive

Oc1cc(Br)c(Cc2cc(Br)ccc2O)cc1O
IC50 [1]: 88.5 µM
EC50 (HUVEC [2]): 1.1 µM

COc1ccc(Cc2c(Cl)c(OC)c(OC)c(OC)c2Cl)cc1OC
Activity [3]: inactive
Activity (HUVEC [4]): inactive

O=c1c(O)c(-c2ccc(O)c(O)c2)oc2cc(O)cc(O)c12 [QUERCETIN]
EC50 (HUVEC [2]): 18 µM

COc1ccc(Cc2cccc(Cl)c2)cc1OC
Activity [3]: inactive
Activity (HUVEC [4]): inactive

COc1ccc(Cc2ccccc2Cl)cc1OC
Activity [3]: inactive
Activity (HUVEC [4]): inactive
